From the EternaBench riboswitch data

Test system: MS2 coat protein
Assay: apparent Kd, MS2 coat protein; higher = weaker binding; RNA-MaP array; FMN 200 µM where present
Procedure, shortened: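 The apparent Kd is reported as the median of filtered per-cluster binding-curve fits. To get these curves, designs transcribed by stalled E. coli RNA polymerase on Illumina sequencing-chip clusters were titrated with SNAP-549-labelled MS2 coat protein from 0.7 or 1.5 nM, doubling to 3 µM. Titrations were run without and then with constant ligand in 100 mM Tris-HCl pH 7.5, 80 mM KCl, 4 mM MgCl2, BSA, DTT, yeast tRNA and Tween-20, and green signal was normalised to red-channel RNA signal and control-cluster median Fmax.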

[1] = designed as: OFF switch for flavin mononucleotide, no ligand
[2] = ligand present: flavin mononucleotide, designed as: OFF switch for flavin mononucleotide
[3] = designed as: ON switch for flavin mononucleotide, no ligand
[4] = ligand present: flavin mononucleotide, designed as: ON switch for flavin mononucleotide

Sequence | apparent Kd [1] [nM] | apparent Kd [2] [nM] | apparent Kd [3] [nM] | apparent Kd [4] [nM]
CGUCCUUAGUGAGGAUAUCAGAAAAUACGGAAAUGAGAAGGCACAUGAGGAUCACCCAUGUAAAUAACGGCCGGUCUUGGCAGC | 7.96 | 21.6 |  | 
AAGAAACAUGAGGAUCACCCAUGUGAGGAUAUGAAAAAGAAAAGAAAAGAAAGAAGAAUCAGAAGGCACAAAGC | 26 | 32.7 |  | 
CGUGCGUAUGUGAGGAUAUGCUGGUCCUUGGAUCGGCAGAAGGUACAUGAGGAUCACCCAUGUGGUGUCGUUCU | 252 | 292 |  | 
AAUUUCAGAUGAGGAUAUUGACAUGAGGAUCACCCAUGUAUUUGGGAAUGUUUACUGAAUUCUUACGAGAAGGUAUACGAACUU | 296 | 200 |  | 
CGGGCGGGAGGAUAUGCGUGGAUUGUUCUCGUAUGGUGUCUACAUGAGGAUCACCCAUGUAGAAGGCUUGUUUG | 14.1 | 16.7 |  | 
AAUAACAGAGGAUAUACUAUUUUAUGUGUUUGUUGUUUUGAACAUGAGGAUCACCCAUGUAGAAGGCUGAUUGA | 42.6 | 45.3 |  | 
UAUCUAUUUAUGGGAUUAGAAUAUGAGGAUAUCAUUUUUUUAUACAUGAGGAUCACCCAUGUUUCUGAGAAGGCAUAUUUAAUA |  |  | 16.9 | 5.72
CAUCUCCCUUUUACAUGAGGAUCACCCAUGUUUUCAUAUUGAGAGGAUAUCGUAUUUGGAAACAUCGAGAAGGCUCAUUUGUAU |  |  | 536 | 175
ACAAAUGGAGGAUAUACAUGAGGAUCACCCAUGUUUAUCCUACAUAUGUGAUAAUAAUGUAGAAGGCCAUUUGA | 12.5 | 16.2 |  | 
GCACGGUAUGUAGGAUAUGCAUAGCAUUGCUAUGCAGAAGGACAUGAGGAUCACCCAUGUAUGUAUUCCAUACUAAUCCCGUGU | 5.55 | 5.2 |  | 
AAGAGACAUCAGAAGGGAGCCCGAACGCACGGCUCAGGAUAUGAGAUCUUAUGUAGUACGACAUGAGGAUCACCCAUGUCCGCG |  |  | 36.2 | 8.27
AAAGCAACAUGAGGAUCACCCAUGUAGGAUAUCGCUAUUGUAAUCAUGAAACAUGAUUACAAUAGCGAGAAGGACAUAUGCUAA | 9.26 | 10.8 |  | 
CGUUUUUAUGUAGGAUAUGCUUGUGGUAAGAUAGCAGAAGGACAUGAGGAUCACCCAUGUUAAUGAUAGAGAUUUUAUGUGGCG | 37.8 | 61.4 |  | 
AAAAAGGCAGGAUAUGCAUACACACAAAAAAAAAAACUGGGACAUGAGGAUCACCCAUGUAGAAGGGCCAAAAA | 29.4 | 25.9 |  | 
GUCCGGCGUGUAGGAUAUGGAUCCGAUUAGGAUCCAGAAGGACAUGAGGAUCACCCAUGUACAUGUAAACAGUCAUCACCGGAU | 7.5 | 23.5 |  | 
CUAUUGGUAACAGGAUAUAUGAGUCCUACAUGAGGAUCACCCAUGUAGGUGAUCAAACAUGAUUAGUAGAAGGGUUACCAAUAG |  |  | 40.9 | 8.8
GUAGCAUACCGAGGAUAUUCAGGGAAUAAAUAAACAUGAGGAUCACCCAUGUGGCGAAAGCCUAGGGAGAAGGCGGAAUGCUAC |  |  | 83.6 | 21.5
GGAGACCUCACAGGAUAUGCUGGACUUUGUCCAGCAGAAGGGUGAAAACAUGAGGAUCACCCAUGUAUGGUCUCCAAAUUUAAU |  |  | 183 | 13.7
UGGUACUAGGGAGGAUAUGGGAAGAUACAUGAGGAUCACCCAUGUUUAAGAAUGCCGAGAGGCAACUAGAAGGCCCUAGUACCU |  |  | 1050 | 45.3
GACUGCUGAGGAUAUACAUGAGGAUCACCCAUGUGCUUCAGCAUCGAAAGAUGCAUUGGUAGAAGGUAGUAGUC | 11.4 | 20.1 |  | 
